Laboratory results reported in ChEMBL document CHEMBL4041465, “Synthesis, characterization and molecular docking studies of substituted 4-coumarinylpyrano[2,3-c]pyrazole derivatives as potent antibacterial and anti-inflammatory agents” (2017).
Converted amounts (≈) assume the structure as drawn.

Experiments:
[1] = system: Pseudomonas aeruginosa; experiment: Antibacterial activity against Pseudomonas aeruginosa MTCC 25668 after 24 hrs by broth microdilution method; format: functional; conditions: MTCC 25668, 24 h
How it was run: (§1)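 Broth tube dilution MIC in Brain Heart Infusion broth, triplicate per strain. Strains were subcultured at 35 °C for 48 h, then log-phase inoculum was grown from 3–5 colonies at 35 °C for 2–6 h and adjusted to 0.5 McFarland. […] serial dilutions were made over 10 tubes, with a media-plus-culture tube as negative control. Incubation was 24 h at 37 °C, and growth was read as turbidity.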

[2] = system: Enterococcus faecalis; experiment: Antibacterial activity against Enterococcus faecalis MTCC 35550 after 24 hrs by broth microdilution method; format: functional; conditions: MTCC 35550, 24 h; how it was run: as §1
[3] = system: Staphylococcus aureus; experiment: Antibacterial activity against Staphylococcus aureus MTCC 12598 after 24 hrs by broth microdilution method; format: functional; conditions: MTCC 12598, 24 h; how it was run: as §1
[4] = system: Escherichia coli; experiment: Antibacterial activity against Escherichia coli MTCC 443 after 24 hrs by broth microdilution method; format: functional; conditions: MTCC 443, 24 h; how it was run: as §1
[5] = Potency index, ratio of compound effect to aceclofenac effect for in vitro anti-inflammatory activity using hen egg assessed as inhibition of heat-induced egg albumin denaturation
[6] = In vitro anti-inflammatory activity using hen egg assessed as inhibition of heat-induced egg albumin denaturation at 31.25 ug/ml incubated at 37 +/- 2 degC for 15 mins followed by incubation at 70 degC for 5 mins by UV spectrophotometric method relative to control; format: functional
How it was run: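 The 5 mL mix held 0.2 mL fresh hen egg albumin, 2.8 mL PBS pH 6.4 and 2 mL test solution, with water in place of test solution as control. It was held 15 min at 37±2 °C, heated 5 min at 70 °C and cooled, then absorbance was read at 660 nm against a vehicle blank. % inhibition = 100×(Abs control − Abs sample)/Abs control.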

SMILES	MIC [1] [µg/mL]	MIC [2] [µg/mL]	MIC [3] [µg/mL]	MIC [4] [µg/mL]	Ratio [5]	inhibition [6] [%]
CCOC(=O)C1=C(N)Oc2[nH]nc(C)c2C1c1cc(=O)oc2ccc(OC)cc12 (stereo unspecified)	6.25 (≈ 15.7 µM)	3.12 (≈ 7.86 µM)	1.56 (≈ 3.93 µM)	6.25 (≈ 15.7 µM)	10	51.4
Cc1n[nH]c(O)c1C(CC(=O)O)c1cc(=O)oc2c1ccc1ccccc12 (stereo unspecified)	12.5 (≈ 34.3 µM)	12.5 (≈ 34.3 µM)	6.25 (≈ 17.2 µM)	6.25 (≈ 17.2 µM)	–	39.8
CCOC(=O)C1=C(N)Oc2[nH]nc(C)c2C1c1cc(=O)oc2cc(C)ccc12 (stereo unspecified)	12.5 (≈ 32.8 µM)	25 (≈ 65.6 µM)	3.12 (≈ 8.19 µM)	3.12 (≈ 8.19 µM)	–	28.7
COc1ccc2oc(=O)cc(C(CC(=O)O)c3c(C)n[nH]c3O)c2c1 (stereo unspecified)	6.25 (≈ 18.2 µM)	1.56 (≈ 4.53 µM)	0.78 (≈ 2.27 µM)	3.12 (≈ 9.08 µM)	10	63.1
CCOC(=O)C1=C(N)Oc2[nH]nc(C)c2C1c1cc(=O)oc2c1ccc1ccccc12 (stereo unspecified)	6.25 (≈ 15 µM)	12.5 (≈ 29.9 µM)	3.12 (≈ 7.49 µM)	6.25 (≈ 15 µM)	–	37.6
O=C(O)COC(=O)Cc1ccccc1Nc1c(Cl)cccc1Cl	–	–	–	–	–	5.5
Cc1ccc2oc(=O)cc(C(CC(=O)O)c3c(C)n[nH]c3O)c2c1 (stereo unspecified)	25 (≈ 76.1 µM)	6.25 (≈ 19 µM)	3.12 (≈ 9.52 µM)	12.5 (≈ 38.1 µM)	–	37.4
O=C(O)c1cn(C2CC2)c2cc(N3CCNCC3)c(F)cc2c1=O [CIPROFLOXACIN]	–	6.25 (≈ 18.9 µM)	–	3.12 (≈ 9.43 µM)	–	–
Cc1n[nH]c2c1C(c1cc(=O)oc3c1ccc1ccccc13)C(C#N)=C(N)O2 (stereo unspecified)	25 (≈ 67.5 µM)	12.5 (≈ 33.8 µM)	6.25 (≈ 16.9 µM)	25 (≈ 67.5 µM)	–	14.4
Cc1ccc2c(C(CC(=O)O)c3c(C)n[nH]c3O)cc(=O)oc2c1 (stereo unspecified)	12.5 (≈ 38.1 µM)	6.25 (≈ 19 µM)	3.12 (≈ 9.52 µM)	6.25 (≈ 19 µM)	–	40.6
Cc1n[nH]c(O)c1C(CC(=O)O)c1cc(=O)oc2ccc(Cl)cc12 (stereo unspecified)	50 (≈ 143 µM)	6.25 (≈ 17.9 µM)	1.56 (≈ 4.47 µM)	25 (≈ 71.7 µM)	10	42.6

Continued, in another order:

MIC [1] [µg/mL]	MIC [2] [µg/mL]	MIC [3] [µg/mL]	MIC [4] [µg/mL]	SMILES	Ratio [5]	inhibition [6] [%]
12.5 (≈ 40.3 µM)	12.5 (≈ 40.3 µM)	6.25 (≈ 20.1 µM)	3.12 (≈ 10.1 µM)	Cc1ccc2oc(=O)cc(C3CC(=O)Oc4[nH]nc(C)c43)c2c1 (stereo unspecified)	–	16
12.5 (≈ 35.2 µM)	6.25 (≈ 17.6 µM)	3.12 (≈ 8.81 µM)	3.12 (≈ 8.81 µM)	Cc1n[nH]c2c1C(c1cc(=O)oc3ccc(Cl)cc13)C(C#N)=C(N)O2 (stereo unspecified)	–	28
12.5 (≈ 37.4 µM)	12.5 (≈ 37.4 µM)	6.25 (≈ 18.7 µM)	12.5 (≈ 37.4 µM)	Cc1ccc2oc(=O)cc(C3C(C#N)=C(N)Oc4[nH]nc(C)c43)c2c1 (stereo unspecified)	–	10.3
12.5 (≈ 37.8 µM)	12.5 (≈ 37.8 µM)	6.25 (≈ 18.9 µM)	6.25 (≈ 18.9 µM)	Cc1n[nH]c2c1C(c1cc(=O)oc3ccc(Cl)cc13)CC(=O)O2 (stereo unspecified)	–	3.27
6.25 (≈ 20.1 µM)	6.25 (≈ 20.1 µM)	6.25 (≈ 20.1 µM)	12.5 (≈ 40.3 µM)	Cc1ccc2c(C3CC(=O)Oc4[nH]nc(C)c43)cc(=O)oc2c1 (stereo unspecified)	–	15.8
6.25 (≈ 18 µM)	12.5 (≈ 36.1 µM)	12.5 (≈ 36.1 µM)	12.5 (≈ 36.1 µM)	Cc1n[nH]c2c1C(c1cc(=O)oc3c1ccc1ccccc13)CC(=O)O2 (stereo unspecified)	–	1.89
6.25 (≈ 16.4 µM)	6.25 (≈ 16.4 µM)	3.12 (≈ 8.19 µM)	12.5 (≈ 32.8 µM)	CCOC(=O)C1=C(N)Oc2[nH]nc(C)c2C1c1cc(=O)oc2ccc(C)cc12 (stereo unspecified)	–	24.8
50 (≈ 124 µM)	6.25 (≈ 15.6 µM)	3.12 (≈ 7.78 µM)	6.25 (≈ 15.6 µM)	CCOC(=O)C1=C(N)Oc2[nH]nc(C)c2C1c1cc(=O)oc2ccc(Cl)cc12 (stereo unspecified)	–	39.1
6.25 (≈ 19.2 µM)	6.25 (≈ 19.2 µM)	3.12 (≈ 9.58 µM)	6.25 (≈ 19.2 µM)	COc1ccc2oc(=O)cc(C3CC(=O)Oc4[nH]nc(C)c43)c2c1 (stereo unspecified)	–	29.3
3.12 (≈ 9.35 µM)	12.5 (≈ 37.4 µM)	6.25 (≈ 18.7 µM)	0.78 (≈ 2.33 µM)	Cc1ccc2c(C3C(C#N)=C(N)Oc4[nH]nc(C)c43)cc(=O)oc2c1 (stereo unspecified)	–	7.6
1.56 (≈ 4.45 µM)	12.5 (≈ 35.7 µM)	3.12 (≈ 8.92 µM)	6.25 (≈ 17.8 µM)	COc1ccc2oc(=O)cc(C3C(C#N)=C(N)Oc4[nH]nc(C)c43)c2c1 (stereo unspecified)	–	19.1
